Rows were chosen to be rich in hits. Some 3% of all compounds tested hit in one or more screens of this group.
Wee1 degr inh – blocks degradation of human Wee1 kinase | reporter increase, % at 5 µM | 220,000 tested, 1.2% active | HeLa Luc-Wee1K328M stability, luciferase luminescence; 100% = proteasome inhibitor MG132 effect | P30291 | AID 1321;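 active = activation above the mean of all tested compounds plus 3 SD, set per screening run, cut at about 8.8% in these data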;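 also: cells exposed to compound for 20 h before luminescence read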
Target sequence (P30291 whole entry K328M): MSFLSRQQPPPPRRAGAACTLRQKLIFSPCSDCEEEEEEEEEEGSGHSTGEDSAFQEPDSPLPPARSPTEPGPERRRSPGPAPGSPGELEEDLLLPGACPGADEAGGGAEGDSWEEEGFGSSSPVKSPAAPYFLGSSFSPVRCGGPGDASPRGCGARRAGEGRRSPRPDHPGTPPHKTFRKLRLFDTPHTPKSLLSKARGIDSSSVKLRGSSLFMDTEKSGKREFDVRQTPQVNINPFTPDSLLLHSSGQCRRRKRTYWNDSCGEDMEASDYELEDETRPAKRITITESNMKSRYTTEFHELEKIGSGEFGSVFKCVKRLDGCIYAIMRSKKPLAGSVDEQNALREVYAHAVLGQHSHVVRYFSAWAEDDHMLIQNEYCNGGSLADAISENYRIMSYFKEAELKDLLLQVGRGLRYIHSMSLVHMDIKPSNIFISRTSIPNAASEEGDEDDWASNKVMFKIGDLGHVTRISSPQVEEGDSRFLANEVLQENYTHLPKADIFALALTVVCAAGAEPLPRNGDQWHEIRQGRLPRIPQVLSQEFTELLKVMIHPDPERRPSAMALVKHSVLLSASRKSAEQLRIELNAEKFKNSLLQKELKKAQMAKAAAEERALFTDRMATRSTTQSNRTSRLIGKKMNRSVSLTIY
Hsp70 activator – Hsp70 transcriptional activation, primary screen; activation, % at 10 µM; 200,000 tested, 0.04% active; AID 1203; HeLa Hsp70 promoter luciferase reporter, luminescence; scaled: vehicle 0, proteasome-inhibitor control 100%;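 active = activation above the mean across all tested compounds plus 3 SD, cutoff set per campaign, cut at about 5.5% in these data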
NPY1 pot ag – human NPY-Y1 potentiation or agonism, primary screen; NPY-Y1 expressing cells, potentiator/agonist activation; AID 1304; 220,000 tested, 0.37% active; activation, % at 3.6 µM; P25929; in the data active = activation above about 33%, passing the limit was not always enough;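 also: cells stimulated with NPY at EC10 then isoproterenol at EC100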
NPY Y2 blocker – antagonists of human neuropeptide Y receptor Y2 | NPY-Y2 expressing cells, antagonist mode | inhibition, % at 2.7 µM | 140,000 tested, 0.99% active; in the data active = inhibition above about 17%
NPY2 pot ag – potentiators or agonists of human neuropeptide Y receptor Y2. P49146. cells expressing NPY-Y2, potentiator/agonist read-out. activation, % at 3.6 µM. 220,000 tested, 0.45% active; in the data active = activation above about 27%;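 also: cells stimulated with NPY near EC25 plus isoproterenol at EC100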
NPY Y1 blocker – antagonists of human neuropeptide Y receptor Y1; P25929; HEK293-CNG Y1 cells, membrane potential fluorescence; NPY at EC95, then isoproterenol; inhibition, % at 3.6 µM; 200,000 tested, 1% active;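 active = inhibition above the campaign mean inhibition of all tested compounds plus 3 SD, cut at about 20% in these data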
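Material: HEK293 cells with Y1 receptor plus CNG channel; times: compound incubation 1 h at room temperature, readout 45 min post-stimulation; signal: fluorescence, membrane potential probe; read-out basis: fluorescence ratio normalized to % inhibition between controls; benchmarks: full-block control isoproterenol-only wells, zero-block control NPY plus isoproterenol wells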
Each line names hits and unclear results; the compound was inactive in the other large screens.

CC(C)N(C(=O)NC(=O)NCC1CCCO1)S(C)(=O)=O (stereo not given)	Wee1 degr inh 9.5
Nc1nonc1C(=O)NCCNCc1c(OCc2ccccc2F)ccc2ccccc12	NPY Y2 blocker 49.8, NPY Y1 blocker 33.8
CSC(=O)NC(=O)NC(=O)c1ccc([N+](=O)[O-])cc1	none (no result: Hsp70 activator, NPY Y2 blocker, NPY Y1 blocker)
Clc1ccc(/C=N/c2c(-c3ccco3)nc3ccccn23)cc1	none
COC(=O)C(C)Sc1nc2c(c(=O)[nH]c(=O)n2C)n1CCCc1ccccc1 (stereo not given)	NPY Y2 blocker 46.2, NPY Y1 blocker 45.8
N=c1c(C(=O)NCc2ccco2)cc2c(=O)n3ccccc3nc2n1Cc1ccc(Cl)cc1	NPY Y2 blocker 25.0, NPY Y1 blocker 36.0
Cc1csc2c(C#N)c(=O)c3c(n12)CCC3	none
Cc1cc(NC2CCCCC2)nc(NCc2ccccc2)n1	NPY Y2 blocker 24, NPY Y1 blocker 23
CCC(=O)N(CCC(c1ccco1)c1ccccc1OC)Cc1cccs1 (stereo not given)	NPY Y2 blocker 22.1, NPY Y1 blocker 25.1
OC(CNCCC(c1ccccc1)c1ccccc1)COc1ccccc1 (stereo not given)	NPY1 pot ag 96, NPY2 pot ag 89 (no result: NPY Y2 blocker)
COc1ccc(N=Nc2nc3ccc(Br)cc3n2C)cc1	Wee1 degr inh 9.9
Cn1cc(CN2CCCC(CO)(Cc3cccc(Cl)c3)C2)cn1 (stereo not given)	none (no result: NPY Y2 blocker)
COc1cc(/C=N/NC(=O)c2sc3ccccc3c2Cl)ccc1OC(=O)c1ccc([N+](=O)[O-])cc1	none (no result: Hsp70 activator, NPY Y2 blocker, NPY Y1 blocker)
N#Cc1nc(COc2ccc(F)cc2)oc1N1CCC(Cc2ccccc2)CC1	NPY Y2 blocker 37, NPY Y1 blocker 32
CC1C/C(=C\c2cccnc2)C(=O)/C(=C/c2cccnc2)C1 (stereo not given)	Hsp70 activator 110.0
CCCCn1c(=O)n(CC(=O)Nc2ccc(OC)c(Cl)c2)c(=O)c2c1nc(CO)n2CCC	none
Cc1cc(C(=O)NCCCn2ccnc2)sc1-c1ccccc1	none
Nc1ccc(Cl)cc1/C(=N/O)c1ccccc1	none
CC(=O)c1ccc(Nc2cc(C)nc3c(C)cccc23)cc1	Wee1 degr inh 10 (no result: NPY Y2 blocker)
CCCOc1ccc(/C(O)=C2/C(=O)C(=O)N(CCCn3ccnc3)C2c2cccs2)cc1 (stereo not given)	none
CCOC(=O)C(C)Sc1nc2c(c(=O)[nH]c(=O)n2C)n1CCc1ccccc1 (stereo not given)	none
C=C(Cl)COc1ccc2c(CC)cc(=O)oc2c1	none
CCOC(=O)c1[nH]c(C)c(C(=O)c2ccc(C)cc2)c1C	Wee1 degr inh 9.5
O=S(=O)(c1ccc(Cl)cc1)n1ccc2cccnc21	none
Cn1ccnc1C1CCCCN1Cc1nc(Cc2cccc(C(F)(F)F)c2)no1 (stereo not given)	none (no result: NPY Y2 blocker)
CC(C)CNC(CC(=O)O)c1ccccc1 (stereo not given)	Wee1 degr inh 9.6 (no result: NPY Y2 blocker)
C/C(=N\NC(=O)c1ccccc1C)c1ccc(NC(=O)c2cccs2)cc1	none
CCOc1ccc(N2C(=O)CC(Sc3nc(C)cc(C)n3)C2=O)cc1 (stereo not given)	none
Cc1cc(-c2[nH]nc3c2C(c2ccsc2)C(C#N)=C(N)O3)c(C)s1 (stereo not given)	NPY Y2 blocker 149, NPY Y1 blocker 154
Cc1ccc(C(=O)Nn2cnnc2)cc1[N+](=O)[O-]	NPY Y2 blocker 18
O=C(COC(=O)CCSc1ccccc1Cl)NCc1ccco1	none (no result: NPY Y2 blocker)
Cc1nn(C(C)(C)C)c(OC(=O)c2ccc3c(c2)OCO3)c1S(=O)(=O)c1ccccc1	none
CCCCCOC(=O)CSc1nc2c(c(=O)[nH]c(=O)n2C)n1CCc1ccccc1	Wee1 degr inh 9.9
O=C(Nc1nncs1)c1cccnc1Cl	none
Oc1ccccc1N1CCN(c2nnnn2-c2ccccc2)CC1	none (no result: Hsp70 activator, NPY Y2 blocker, NPY Y1 blocker)
O=C(N/N=C/c1coc2ccccc2c1=O)c1ccccc1	none (no result: NPY Y2 blocker)
CCc1ccc(NC(=O)CN(c2cccc(C)c2)S(C)(=O)=O)cc1	none
CC(C)C(=O)NC(=S)Nc1ccccc1N1CCN(C(=O)c2ccccc2)CC1	Wee1 degr inh 10.4 (no result: NPY Y2 blocker)
O=C(Nc1ccccc1NC(=O)NC1CCCCC1)NC1CCCCC1	none
CC(NC(=O)c1cc(-c2ccc3c(c2)OCO3)nc2ccccc12)C(C)(C)C (stereo not given)	NPY Y2 blocker 151.0, NPY Y1 blocker 146.8
CCCCOC(=O)c1cc(C)nc2ccc(Br)cc12	NPY1 pot ag 101, NPY2 pot ag 31
c1ccc(OCCSc2nc3ccccc3[nH]2)cc1	none
Cc1cc(C)cc(N=C2NC(=O)/C(=C/c3cccs3)S2)c1	none
